One series deals with Prothrombin (Homo sapiens, UniProt P00734). Description: Inhibitory activity against thrombin using human purified enzyme. In outline: (§1)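 Human purified enzyme in 0.1 M sodium phosphate buffer with 0.2 M NaCl and 0.5% polyethylene glycol 6000, pH 7.0. Inhibitor tested at eight half-log concentrations from 10 down to 0.00316. Plates read at 405 nm for 30 min. Rates compared with no-inhibitor controls to give % activity, converted to Ki using substrate concentration and Km. Duplicate runs with common internal standards.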

Another series has as its target Serine protease 1 (Homo sapiens, UniProt P07477). Description: Inhibitory activity against trypsin using human purified enzyme. In outline: as §1
Series [1] has as its target Coagulation factor X (Homo sapiens, UniProt P00742). Description: Inhibitory activity against factor Xa using human purified enzyme. In outline:
as §1

Series [2] is described as follows: Pharmacokinetic profile in terms of clearance was determined at a dose of 5 mg/kg administered intravenously in dog. Also on record: dose 5 mg/kg, route intravenous. Type of series: ADME, organism-based, Canis lupus familiaris. Conditions: in vivo, iv.
Series [3] concerns the target T1, Coagulation factor X (Oryctolagus cuniculus, UniProt O19045).
T1 sequence (O19045 whole entry): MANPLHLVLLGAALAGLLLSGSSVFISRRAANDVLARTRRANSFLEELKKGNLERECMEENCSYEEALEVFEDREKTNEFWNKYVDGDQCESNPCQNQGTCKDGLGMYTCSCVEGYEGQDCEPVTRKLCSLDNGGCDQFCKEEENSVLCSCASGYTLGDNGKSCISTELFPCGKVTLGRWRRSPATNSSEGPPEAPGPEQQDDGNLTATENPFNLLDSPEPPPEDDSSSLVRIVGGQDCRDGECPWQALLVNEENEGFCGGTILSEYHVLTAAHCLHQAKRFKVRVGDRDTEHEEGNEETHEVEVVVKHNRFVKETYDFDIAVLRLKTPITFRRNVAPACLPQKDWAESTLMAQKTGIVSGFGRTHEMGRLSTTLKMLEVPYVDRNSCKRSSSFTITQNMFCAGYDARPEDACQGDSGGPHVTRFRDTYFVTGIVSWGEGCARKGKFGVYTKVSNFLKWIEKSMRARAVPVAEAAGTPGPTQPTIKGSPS
Description: Inhibitory activity against Rabbit factor Xa was determined.

The species named for series [4] is Oryctolagus cuniculus. Briefly: (§2) Inhibitory concentration required for antithrombotic efficacy in rabbit arterio-venous shunt model. Type of series: functional.
Series [5] in a line: Pharmacokinetic profile in terms of half life was determined at a dose of 5 mg/kg administered intravenously in dog. Type of series: ADME, organism-based, Canis lupus familiaris. Set-up: dose 5 mg/kg, route intravenous. Conditions: in vivo, iv.
Series [6] is described as follows: Pharmacokinetic profile in terms of clearance was determined at a dose of 0.5 mg/kg administered intravenously in dog. Set-up: dose 0.5 mg/kg, route intravenous. Conditions: in vivo, iv. Type of series: ADME, organism-based, Canis lupus familiaris.
Series [7] can be described thus: Pharmacokinetic profile in terms of half life was determined at a dose of 0.5 mg/kg administered intravenously in dog. Type of series: ADME, organism-based, Canis lupus familiaris. Set-up: dose 0.5 mg/kg, route intravenous. To be noted: in vivo, iv.
Series [8] is filed under the species Oryctolagus cuniculus. Described as §2. Type of series: functional, organism-based.

As usually defined, the Ki is the dissociation constant of the complex between target and ligand, obtained from inhibition or displacement. Low values mean a stronger hold on the target, high ones a looser hold on the target. In general, clearance refers to the rate of elimination divided by the concentration. One may read the half-life as the time needed for the level to fall by half in the phase considered. A low value points to fast loss.

Sequence of Serine protease 1 (P07477 whole entry): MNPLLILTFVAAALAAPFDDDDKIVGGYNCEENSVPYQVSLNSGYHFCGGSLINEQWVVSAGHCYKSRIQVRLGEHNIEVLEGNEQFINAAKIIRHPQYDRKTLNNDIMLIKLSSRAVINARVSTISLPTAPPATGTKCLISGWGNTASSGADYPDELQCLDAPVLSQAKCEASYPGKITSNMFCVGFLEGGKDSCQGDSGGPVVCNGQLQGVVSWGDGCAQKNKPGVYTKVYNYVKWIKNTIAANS
Sequence of Coagulation factor X (Homo sapiens, UniProt P00742) (P00742 41-179 limits assumed): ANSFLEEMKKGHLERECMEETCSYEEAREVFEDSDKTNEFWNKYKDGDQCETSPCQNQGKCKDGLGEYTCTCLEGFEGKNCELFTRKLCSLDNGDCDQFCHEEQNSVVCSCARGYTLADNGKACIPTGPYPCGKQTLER
Sequence of Coagulation factor X (Homo sapiens, UniProt P00742) (P00742 235-488 limits assumed): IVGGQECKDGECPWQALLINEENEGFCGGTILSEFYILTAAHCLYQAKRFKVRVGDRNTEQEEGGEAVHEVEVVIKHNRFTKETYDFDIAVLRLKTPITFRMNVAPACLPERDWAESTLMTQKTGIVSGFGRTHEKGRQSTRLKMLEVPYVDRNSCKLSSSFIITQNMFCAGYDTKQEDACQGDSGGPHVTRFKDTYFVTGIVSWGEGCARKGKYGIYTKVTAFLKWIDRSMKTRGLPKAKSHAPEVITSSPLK

Take `NC(=O)NCC1(C(=O)Nc2ccc(-c3ccccc3S(N)(=O)=O)cn2)CC(c2ccc(Cl)c(N)c2)=NO1` (racemic): the figures for the Ki at Prothrombin, on Serine protease 1 and on Coagulation factor X [1] were 9300 nM, over 1600 nM and 2.5 nM, respectively.
As for `CS(=O)(=O)NCC1(C(=O)Nc2ccc(-c3ccccc3S(N)(=O)=O)cn2)CC(c2ccc(Cl)c(N)c2)=NO1` (single isomer, unassigned; (+)), the Ki on Prothrombin was over 21000 nM; on Serine protease 1, over 4200 nM; at Coagulation factor X [1] it was 240 nM.
In the case of `CS(=O)(=O)NCC1(C(=O)Nc2ccc(-c3ccccc3S(N)(=O)=O)cn2)CC(c2ccc(Cl)c(N)c2)=NO1` (racemic), the values for the inhibition constant (Ki) at Prothrombin, at Serine protease 1 and at Coagulation factor X [1] were 1300 nM, over 8000 nM and 1.9 nM, respectively.
`CC1(C(=O)Nc2ccc(-c3ccccc3S(N)(=O)=O)cc2)CC(c2cccc(C(=N)N)c2)=NO1` (centres undefined): on Coagulation factor X [1], the Ki was found to be 7.2 nM. In other words, the single-digit nanomolar range.
In the case of `CCNC(=O)NCC1(C(=O)Nc2ccc(-c3ccccc3S(N)(=O)=O)cn2)CC(c2ccc(Cl)c(N)c2)=NO1` (racemic), the Ki on Prothrombin is over 6300 nM; on Serine protease 1, over 4200 nM; at Coagulation factor X [1], 69 nM.
Turning to `CC(=O)NCC1(C(=O)Nc2ccc(-c3ccccc3S(N)(=O)=O)cn2)CC(c2ccc(Cl)c(N)c2)=NO1` (racemic), the results for the Ki at Prothrombin, on Serine protease 1 and at Coagulation factor X [1] were over 21000 nM, over 1600 nM and 11 nM, respectively.
For `Nc1cc(C2=NOC(Cn3cccn3)(C(=O)Nc3ccc(-c4ccccc4S(N)(=O)=O)cn3)C2)ccc1Cl` (single isomer, unassigned; (-)) the same measures were over 21000 nM, over 1600 nM and 15 nM.
As for `Nc1cc(C2=NOC(CNS(N)(=O)=O)(C(=O)Nc3ccc(-c4ccccc4S(N)(=O)=O)cn3)C2)ccc1Cl` (racemic), the inhibition constant (Ki) on Prothrombin was 5900 nM; at Serine protease 1, over 8000 nM; at Coagulation factor X [1] it was 5.5 nM.
In the case of `Nc1cc(C2=NOC(Cn3cnnn3)(C(=O)Nc3ccc(-c4ccccc4S(N)(=O)=O)cn3)C2)ccc1Cl` (single isomer, unassigned; (+)), the inhibitory constant (Ki) was over 21000 nM at Prothrombin, over 1600 nM at Serine protease 1 and 320 nM at Coagulation factor X [1].
Turning to `Nc1cc(C2=NOC(CNS(=O)(=O)c3ccccc3)(C(=O)Nc3ccc(-c4ccccc4S(N)(=O)=O)cn3)C2)ccc1Cl` (racemic), the Ki is over 21000 nM on Prothrombin, over 8000 nM at Serine protease 1 and 1.7 nM at Coagulation factor X [1].
For `Nc1cc(C2=NOC(Cn3cccn3)(C(=O)Nc3ccc(-c4ccccc4S(N)(=O)=O)cn3)C2)ccc1Cl` (single isomer, unassigned; (+)), the Ki at Prothrombin was over 21000 nM; on Serine protease 1 it was over 1600 nM; at Coagulation factor X [1] it was 1100 nM.
The like results for `CCCS(=O)(=O)NCC1(C(=O)Nc2ccc(-c3ccccc3S(N)(=O)=O)cn2)CC(c2ccc(Cl)c(N)c2)=NO1` (racemic) were, in that order, 18000 nM, over 8000 nM and 3.7 nM.
For the compound `Nc1cc(C2=NOC(Cn3cncn3)(C(=O)Nc3ccc(-c4ccccc4S(N)(=O)=O)cn3)C2)ccc1Cl` (racemic), the Ki at Prothrombin was over 21000 nM; at Serine protease 1, over 4200 nM; at Coagulation factor X [1] it was 34 nM.
`CS(=O)(=O)NCC1(C(=O)Nc2ccc(-c3ccccc3S(N)(=O)=O)cn2)CC(c2ccc3onc(N)c3c2)=NO1` (centres undefined): the Ki at Prothrombin is 5200 nM; at Serine protease 1, over 5200 nM; at Coagulation factor X [1], 4.6 nM.
In [2], `N=C(N)c1cccc(C2=NOC(Cn3cnnn3)(C(=O)Nc3ccc(-c4ccccc4S(N)(=O)=O)cn3)C2)c1` (centres undefined) showed a clearance of 22 mL/min/kg. On Coagulation factor X [3], this compound displayed a Ki of 0.11 nM. In the series filed under Oryctolagus cuniculus [4], this compound gave an ID50 of 0.032 µM/h/kg. In series [5], the half-life was 1.1 h.
Take `Nc1cc(C2=NOC(CNS(=O)(=O)Cc3ccccc3)(C(=O)Nc3ccc(-c4ccccc4S(N)(=O)=O)cn3)C2)ccc1Cl` (racemic): the values for the Ki on Prothrombin, on Serine protease 1 and at Coagulation factor X [1] were 6200 nM, over 4200 nM and 2.2 nM, respectively.
As for `NC(=O)NCC1(C(=O)Nc2ccc(-c3ccccc3S(N)(=O)=O)cn2)CC(c2ccc(Cl)c(N)c2)=NO1` (single isomer, unassigned; (+)), the Ki was over 21000 nM at Prothrombin, over 6000 nM on Serine protease 1 and 69 nM on Coagulation factor X [1].
With `Nc1cc(C2=NOC(CNS(=O)(=O)c3cccnc3)(C(=O)Nc3ccc(-c4ccccc4S(N)(=O)=O)cn3)C2)ccc1Cl` (racemic), the inhibition constant Ki was 17000 nM on Prothrombin, over 8000 nM on Serine protease 1 and 3 nM at Coagulation factor X [1].
With `Nc1cc(C2=NOC(Cn3cnnn3)(C(=O)Nc3ccc(-c4ccccc4S(N)(=O)=O)cn3)C2)ccc1Cl` (stereo in doubt; 20 (-)), the Ki is 19000 nM at Prothrombin, over 1600 nM on Serine protease 1 and 7.1 nM at Coagulation factor X [1].
`CC1(C(=O)Nc2ccc(-c3ccccc3S(N)(=O)=O)cc2)CC(c2ccc(Cl)c(N)c2)=NO1` (centres undefined) came in with an inhibition constant (Ki) at Coagulation factor X [1] of 130 nM.
`NC(=O)NCC1(C(=O)Nc2ccc(-c3ccccc3S(N)(=O)=O)cn2)CC(c2ccc(Cl)c(N)c2)=NO1` (single isomer, unassigned; (-)): the inhibitory constant (Ki) was 800 nM on Prothrombin, over 1600 nM on Serine protease 1, 4.7 nM on Coagulation factor X [3] and 2.5 nM at Coagulation factor X [1]. For the same compound, the clearance in [6] was 7.17 mL/min/kg. Also, in series [7], the half-life is 2.32 h. The ID50 in the series filed under Oryctolagus cuniculus [8] stood at 5.5 µmol/kg/h.
In the case of `Nc1cc(C2=NOC(Cn3cccn3)(C(=O)Nc3ccc(-c4ccccc4S(N)(=O)=O)cn3)C2)ccc1Cl` (racemic), the inhibition constant Ki at Prothrombin is over 21000 nM; at Serine protease 1 it was over 1600 nM; at Coagulation factor X [1] it was 14 nM.
For `COc1ccc(C2=NOC(CNS(C)(=O)=O)(C(=O)Nc3ccc(-c4ccccc4S(N)(=O)=O)cn3)C2)cc1` (centres undefined) the same measures were over 6300 nM, over 4200 nM and 10 nM.
For `Nc1cc(C2=NOC(CNS(=O)(=O)c3ccsc3)(C(=O)Nc3ccc(-c4ccccc4S(N)(=O)=O)cn3)C2)ccc1Cl` (racemic) the same measures were over 21000 nM, over 8000 nM and 1.2 nM.
Regarding `Nc1cc(C2=NOC(Cn3cnnn3)(C(=O)Nc3ccc(-c4ccccc4S(N)(=O)=O)cn3)C2)ccc1Cl` (racemic), the Ki at Prothrombin is over 21000 nM; at Serine protease 1 it was over 1600 nM; on Coagulation factor X [1] it was 10 nM.
As for `Nc1cc(C2=NOC(CNS(=O)(=O)CC(F)(F)F)(C(=O)Nc3ccc(-c4ccccc4S(N)(=O)=O)cn3)C2)ccc1Cl` (racemic), the inhibitory constant (Ki) at Prothrombin was 6600 nM; on Serine protease 1, over 8000 nM; on Coagulation factor X [1], 3.3 nM.
The like results for `Nc1cc(C2=NOC(CNC=O)(C(=O)Nc3ccc(-c4ccccc4S(N)(=O)=O)cn3)C2)ccc1Cl` (racemic) were, in that order, 14000 nM, over 8000 nM and 15 nM.
For `CS(=O)(=O)NCC1(C(=O)Nc2ccc(-c3ccccc3S(N)(=O)=O)cn2)CC(c2ccc(Cl)c(N)c2)=NO1` (stereo in doubt), the Ki at Prothrombin was 800 nM; at Serine protease 1, over 8000 nM; at Coagulation factor X [3] it was 2.3 nM; at Coagulation factor X [1], 1.5 nM. The same compound gave a clearance in [6] of 8.83 mL/min/kg. This compound also had a half-life in series [7] of 7.25 h. In the series filed under Oryctolagus cuniculus [4], this compound displayed an ID50 of 8 µM/h/kg.
